Among the data in ChEMBL document CHEMBL2203170, “Synthesis, DNA-PK inhibition, anti-platelet activity studies of 2-(N-substituted-3-aminopyridine)-substituted-1,3-benzoxazines and DNA-PK and PI3K inhibition, homology modelling studies of 2-morpholino-(7,8-di and 8-substituted)-1,3-benzoxazines” (Eur J Med Chem, 2012) are IC50 values, retold here.

Assay [1] has as its target DNA-dependent protein kinase catalytic subunit (Homo sapiens, UniProt P78527). Briefly: Inhibition of DNA-PK using EPPLSQEAFADLWKK as substrate after 5 mins by ADP-Glo kinase assay. On the technique in general: In ADP-Glo the light output rises with the ADP produced.
Assay [2] concerns the target Phosphatidylinositol 4,5-bisphosphate 3-kinase catalytic subunit gamma isoform (Homo sapiens, UniProt P48736). Description: Inhibition of PI3Kgamma by HTRF assay in presence of ATP.
In assay [3] the target is T1, Phosphatidylinositol 4,5-bisphosphate 3-kinase catalytic subunit delta isoform (Homo sapiens, UniProt O00329).
T1 sequence (O00329 whole entry): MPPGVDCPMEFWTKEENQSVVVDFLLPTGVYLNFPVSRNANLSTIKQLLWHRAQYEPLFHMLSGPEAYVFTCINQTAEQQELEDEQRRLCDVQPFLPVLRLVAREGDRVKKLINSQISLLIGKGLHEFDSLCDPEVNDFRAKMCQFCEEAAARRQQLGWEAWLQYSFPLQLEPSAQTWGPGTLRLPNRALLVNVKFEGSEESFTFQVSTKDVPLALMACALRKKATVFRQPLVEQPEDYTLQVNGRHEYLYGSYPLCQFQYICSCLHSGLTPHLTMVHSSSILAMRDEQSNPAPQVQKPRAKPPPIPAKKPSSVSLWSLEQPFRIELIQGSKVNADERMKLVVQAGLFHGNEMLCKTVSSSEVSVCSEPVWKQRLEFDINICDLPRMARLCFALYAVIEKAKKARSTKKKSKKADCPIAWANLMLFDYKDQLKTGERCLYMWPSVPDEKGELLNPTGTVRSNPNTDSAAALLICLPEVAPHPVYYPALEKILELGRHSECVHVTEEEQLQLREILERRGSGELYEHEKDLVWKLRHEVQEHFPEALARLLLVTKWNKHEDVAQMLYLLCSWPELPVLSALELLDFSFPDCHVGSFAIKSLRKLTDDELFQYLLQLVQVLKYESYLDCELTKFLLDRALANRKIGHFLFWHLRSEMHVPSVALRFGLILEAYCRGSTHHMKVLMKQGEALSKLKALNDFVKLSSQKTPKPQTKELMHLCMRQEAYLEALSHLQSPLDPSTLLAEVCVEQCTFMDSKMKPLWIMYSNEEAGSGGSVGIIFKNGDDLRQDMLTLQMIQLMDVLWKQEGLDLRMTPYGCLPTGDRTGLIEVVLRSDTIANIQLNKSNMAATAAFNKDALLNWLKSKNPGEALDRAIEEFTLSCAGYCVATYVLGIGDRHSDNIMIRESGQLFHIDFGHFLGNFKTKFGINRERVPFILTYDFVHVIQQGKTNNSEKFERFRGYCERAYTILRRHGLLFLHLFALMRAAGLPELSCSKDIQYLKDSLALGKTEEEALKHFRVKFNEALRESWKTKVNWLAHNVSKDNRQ
Briefly: Inhibition of PI3Kdelta by HTRF assay in presence of ATP.

The target of assay [4] is Phosphatidylinositol 4,5-bisphosphate 3-kinase catalytic subunit beta isoform (Homo sapiens, UniProt P42338). Briefly: Inhibition of PI3Kbeta by HTRF assay in presence of ATP.
In assay [5] the target is Phosphatidylinositol 4,5-bisphosphate 3-kinase catalytic subunit alpha isoform (Homo sapiens, UniProt P42336). Briefly: Inhibition of PI3Kalpha by HTRF assay in presence of ATP. (Time-resolved FRET reads energy transfer from a long-lived donor to a nearby acceptor.)
Chain of Phosphatidylinositol 4,5-bisphosphate 3-kinase catalytic subunit alpha isoform (P42336 whole entry, canonical isoform): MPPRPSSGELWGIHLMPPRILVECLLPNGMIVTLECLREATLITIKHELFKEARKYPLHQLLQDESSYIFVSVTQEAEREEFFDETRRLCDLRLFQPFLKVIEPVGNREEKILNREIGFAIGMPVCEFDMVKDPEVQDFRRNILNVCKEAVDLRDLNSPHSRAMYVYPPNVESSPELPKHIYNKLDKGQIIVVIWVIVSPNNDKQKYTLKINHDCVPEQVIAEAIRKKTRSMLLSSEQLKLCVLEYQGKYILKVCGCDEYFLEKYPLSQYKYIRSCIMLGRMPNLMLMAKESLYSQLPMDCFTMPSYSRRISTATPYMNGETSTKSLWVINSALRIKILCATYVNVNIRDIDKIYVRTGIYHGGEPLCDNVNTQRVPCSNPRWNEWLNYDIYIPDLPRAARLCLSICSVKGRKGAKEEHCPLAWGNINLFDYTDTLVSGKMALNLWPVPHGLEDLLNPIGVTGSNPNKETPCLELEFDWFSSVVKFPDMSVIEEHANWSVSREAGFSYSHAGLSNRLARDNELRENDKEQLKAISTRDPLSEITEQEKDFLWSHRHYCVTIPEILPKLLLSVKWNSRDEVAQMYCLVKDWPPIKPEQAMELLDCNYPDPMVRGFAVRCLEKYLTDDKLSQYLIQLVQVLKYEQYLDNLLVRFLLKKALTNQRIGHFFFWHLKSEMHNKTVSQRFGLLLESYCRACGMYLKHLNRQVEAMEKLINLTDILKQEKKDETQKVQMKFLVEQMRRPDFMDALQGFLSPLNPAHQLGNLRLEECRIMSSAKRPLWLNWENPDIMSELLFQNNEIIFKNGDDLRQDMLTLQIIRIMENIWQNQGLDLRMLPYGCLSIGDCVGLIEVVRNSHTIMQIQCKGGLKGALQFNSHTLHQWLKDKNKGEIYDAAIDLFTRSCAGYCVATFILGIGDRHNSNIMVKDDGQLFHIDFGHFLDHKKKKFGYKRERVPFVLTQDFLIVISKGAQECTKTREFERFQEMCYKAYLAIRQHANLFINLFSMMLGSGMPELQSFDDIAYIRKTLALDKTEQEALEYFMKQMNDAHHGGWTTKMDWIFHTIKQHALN
Assay [6] can be described thus: Antiplatelet activity against human platelet assessed as inhibition of collagen-induced platelet aggregation incubated for 2 mins before collagen induction by two-channel platelet aggregometer. It is filed as functional, cell-based. The essentials:
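Venous blood from healthy, drug-free volunteers collected into trisodium citrate 22.0 g/L. Aggregation was measured optically in a two-channel aggregometer, following an earlier protocol.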

Chain of DNA-dependent protein kinase catalytic subunit (P78527 whole entry, canonical isoform): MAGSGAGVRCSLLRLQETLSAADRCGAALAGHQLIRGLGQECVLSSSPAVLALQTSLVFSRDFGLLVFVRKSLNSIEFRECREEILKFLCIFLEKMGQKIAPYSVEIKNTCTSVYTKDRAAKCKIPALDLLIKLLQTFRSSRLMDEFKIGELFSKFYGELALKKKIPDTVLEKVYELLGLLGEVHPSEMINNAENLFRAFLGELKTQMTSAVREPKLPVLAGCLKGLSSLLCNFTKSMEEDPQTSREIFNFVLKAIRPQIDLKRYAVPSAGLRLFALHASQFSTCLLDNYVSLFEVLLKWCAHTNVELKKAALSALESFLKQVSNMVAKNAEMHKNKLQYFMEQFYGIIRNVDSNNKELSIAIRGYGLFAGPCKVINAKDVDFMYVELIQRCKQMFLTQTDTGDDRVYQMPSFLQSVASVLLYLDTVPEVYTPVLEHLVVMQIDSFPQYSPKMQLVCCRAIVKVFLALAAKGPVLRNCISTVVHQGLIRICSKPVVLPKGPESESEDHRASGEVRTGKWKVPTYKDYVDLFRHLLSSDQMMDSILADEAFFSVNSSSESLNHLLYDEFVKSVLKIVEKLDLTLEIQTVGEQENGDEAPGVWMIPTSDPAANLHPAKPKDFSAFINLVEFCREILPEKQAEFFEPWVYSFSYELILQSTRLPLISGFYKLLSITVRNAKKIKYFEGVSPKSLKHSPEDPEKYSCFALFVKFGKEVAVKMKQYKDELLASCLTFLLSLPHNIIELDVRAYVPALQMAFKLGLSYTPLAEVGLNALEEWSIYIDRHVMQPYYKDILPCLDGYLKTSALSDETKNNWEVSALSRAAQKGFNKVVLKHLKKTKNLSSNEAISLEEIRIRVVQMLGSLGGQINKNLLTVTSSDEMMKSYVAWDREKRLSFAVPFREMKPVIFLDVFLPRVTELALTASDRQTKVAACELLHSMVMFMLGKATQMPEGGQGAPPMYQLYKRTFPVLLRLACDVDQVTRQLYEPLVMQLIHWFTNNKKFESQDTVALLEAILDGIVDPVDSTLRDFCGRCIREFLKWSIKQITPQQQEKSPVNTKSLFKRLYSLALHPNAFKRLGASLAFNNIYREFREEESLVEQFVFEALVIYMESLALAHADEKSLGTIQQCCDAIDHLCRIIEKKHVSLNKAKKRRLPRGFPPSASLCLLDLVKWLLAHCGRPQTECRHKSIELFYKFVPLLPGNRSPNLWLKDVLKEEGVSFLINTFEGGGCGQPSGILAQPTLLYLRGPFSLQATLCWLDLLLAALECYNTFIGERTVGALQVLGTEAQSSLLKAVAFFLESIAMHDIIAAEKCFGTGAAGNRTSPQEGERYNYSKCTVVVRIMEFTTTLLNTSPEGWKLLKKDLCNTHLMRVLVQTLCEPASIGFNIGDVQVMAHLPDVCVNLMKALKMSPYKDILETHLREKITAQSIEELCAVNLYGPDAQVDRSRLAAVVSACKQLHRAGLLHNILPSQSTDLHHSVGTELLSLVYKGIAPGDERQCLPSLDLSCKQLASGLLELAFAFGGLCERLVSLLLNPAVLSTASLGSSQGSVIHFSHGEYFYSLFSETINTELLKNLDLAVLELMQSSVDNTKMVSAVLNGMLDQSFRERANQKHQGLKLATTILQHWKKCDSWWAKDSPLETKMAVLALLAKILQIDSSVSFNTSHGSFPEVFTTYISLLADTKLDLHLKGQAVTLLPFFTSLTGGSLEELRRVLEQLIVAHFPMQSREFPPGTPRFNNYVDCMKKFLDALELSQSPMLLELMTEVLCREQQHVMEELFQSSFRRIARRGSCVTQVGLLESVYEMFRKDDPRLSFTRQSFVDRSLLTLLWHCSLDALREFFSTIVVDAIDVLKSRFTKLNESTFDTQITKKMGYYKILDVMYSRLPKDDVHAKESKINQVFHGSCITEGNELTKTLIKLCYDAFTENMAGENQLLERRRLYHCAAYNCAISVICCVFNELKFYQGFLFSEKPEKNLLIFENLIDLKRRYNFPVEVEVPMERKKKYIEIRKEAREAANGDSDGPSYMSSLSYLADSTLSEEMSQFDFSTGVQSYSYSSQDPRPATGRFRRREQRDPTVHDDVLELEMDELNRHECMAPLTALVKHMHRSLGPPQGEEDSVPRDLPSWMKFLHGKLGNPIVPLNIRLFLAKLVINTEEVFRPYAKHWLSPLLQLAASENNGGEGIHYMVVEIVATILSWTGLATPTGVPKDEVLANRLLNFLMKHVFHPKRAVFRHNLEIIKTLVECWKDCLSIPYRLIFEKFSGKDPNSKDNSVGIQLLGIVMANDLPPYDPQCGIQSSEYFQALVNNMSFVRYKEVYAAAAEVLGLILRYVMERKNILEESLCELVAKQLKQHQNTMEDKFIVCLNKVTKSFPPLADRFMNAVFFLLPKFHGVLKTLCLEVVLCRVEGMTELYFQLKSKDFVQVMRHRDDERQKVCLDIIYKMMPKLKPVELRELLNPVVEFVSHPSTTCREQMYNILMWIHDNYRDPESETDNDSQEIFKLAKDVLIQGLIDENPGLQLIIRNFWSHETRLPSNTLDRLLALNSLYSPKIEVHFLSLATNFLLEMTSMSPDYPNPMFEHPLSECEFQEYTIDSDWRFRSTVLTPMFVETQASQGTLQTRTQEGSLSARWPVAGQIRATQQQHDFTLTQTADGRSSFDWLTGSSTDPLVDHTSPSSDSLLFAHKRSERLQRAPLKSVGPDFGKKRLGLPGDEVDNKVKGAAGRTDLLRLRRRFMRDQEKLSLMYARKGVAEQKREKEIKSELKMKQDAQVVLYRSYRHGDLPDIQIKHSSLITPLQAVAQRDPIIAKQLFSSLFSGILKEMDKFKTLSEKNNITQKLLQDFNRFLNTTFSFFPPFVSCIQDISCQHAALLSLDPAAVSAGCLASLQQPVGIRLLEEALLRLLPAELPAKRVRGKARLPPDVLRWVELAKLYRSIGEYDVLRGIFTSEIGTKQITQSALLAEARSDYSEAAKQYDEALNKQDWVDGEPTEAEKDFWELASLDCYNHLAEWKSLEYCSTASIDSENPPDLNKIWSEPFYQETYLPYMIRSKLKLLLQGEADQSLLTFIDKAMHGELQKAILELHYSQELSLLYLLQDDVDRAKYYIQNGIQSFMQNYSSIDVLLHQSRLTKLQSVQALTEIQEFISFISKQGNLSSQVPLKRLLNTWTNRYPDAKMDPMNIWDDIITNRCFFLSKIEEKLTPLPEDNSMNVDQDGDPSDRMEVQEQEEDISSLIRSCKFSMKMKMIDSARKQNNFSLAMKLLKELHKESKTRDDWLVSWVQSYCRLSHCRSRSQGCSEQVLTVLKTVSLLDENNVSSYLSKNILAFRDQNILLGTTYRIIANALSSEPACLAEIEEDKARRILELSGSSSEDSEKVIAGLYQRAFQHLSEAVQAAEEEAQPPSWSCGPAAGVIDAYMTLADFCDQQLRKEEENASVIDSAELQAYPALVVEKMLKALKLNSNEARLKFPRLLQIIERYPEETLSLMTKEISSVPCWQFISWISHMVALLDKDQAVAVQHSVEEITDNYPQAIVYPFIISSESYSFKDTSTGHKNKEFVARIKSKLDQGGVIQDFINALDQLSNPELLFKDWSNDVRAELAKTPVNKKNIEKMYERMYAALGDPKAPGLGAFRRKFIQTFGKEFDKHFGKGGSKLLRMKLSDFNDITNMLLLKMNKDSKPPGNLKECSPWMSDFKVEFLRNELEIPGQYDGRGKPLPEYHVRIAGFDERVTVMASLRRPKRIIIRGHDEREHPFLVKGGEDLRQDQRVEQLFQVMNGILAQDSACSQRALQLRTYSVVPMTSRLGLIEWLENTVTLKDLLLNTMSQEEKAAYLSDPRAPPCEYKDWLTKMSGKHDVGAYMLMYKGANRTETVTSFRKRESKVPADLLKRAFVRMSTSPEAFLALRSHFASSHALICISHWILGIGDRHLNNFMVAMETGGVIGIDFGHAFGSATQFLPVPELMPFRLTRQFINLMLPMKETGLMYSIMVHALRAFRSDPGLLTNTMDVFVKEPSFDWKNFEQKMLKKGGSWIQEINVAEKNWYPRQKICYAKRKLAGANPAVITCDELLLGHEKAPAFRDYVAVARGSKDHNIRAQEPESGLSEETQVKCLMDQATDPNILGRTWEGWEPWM

For the molecule `CN1CCN(CCOc2cccc3c(=O)nc(N4CCOCC4)oc23)CC1`, the IC50 in assay [1] worked out at 1.7 µM.
On the same count and under the same terms, the value for `O=c1nc(N2CCOCC2)oc2cc(OCc3ccccn3)ccc12` was 2.7 µM; that for `Cc1c(OCc2ccccn2)ccc2c(=O)nc(N3CCOCC3)oc12` was 1.3 µM.
`O=c1nc(N2CCOCC2)oc2cc(OCc3cccnc3)ccc12` came in with an IC50 in assay [1] of 2.5 µM.
Turning to `Cc1c(OCc2cccnc2)ccc2c(=O)nc(N3CCOCC3)oc12`, the 50% inhibitory concentration (IC50) was 0.72 µM in assay [2]; 2.02 µM in assay [3]; 0.14 µM in assay [4]; 0.13 µM in assay [5]; 0.28 µM in assay [1].
Turning to `O=c1nc(N2CCOCC2)oc2c(OCc3cccnc3)cccc12`, the IC50 in assay [1] is 0.36 µM.
On the same count and under the same terms, then `O=c1nc(N2CCOCC2)oc2cc(OCc3ccncc3)ccc12`, with 4.2 µM.
Still for that read-out and setting: then `Cc1c(OCc2ccncc2)ccc2c(=O)nc(N3CCOCC3)oc12`, with 1.2 µM; and `O=c1nc(N2CCOCC2)oc2c(OCc3ccncc3)cccc12`, with 1.6 µM.
For `O=c1nc(Nc2cccnc2)oc2c(-c3ccccc3)cccc12`, the IC50 in assay [6] stood at 76 µM.
Still for that read-out and setting: then `O=c1nc(Nc2cccnc2)oc2ccccc12`, with 90 µM; and `Cc1cccc2c(=O)nc(N(Cc3cccnc3)c3cccnc3)oc12`, with 100 µM.
Same read-out and setting: the value for `O=c1nc(N(Cc2cccnc2)c2cccnc2)oc2c(-c3ccccc3)cccc12` was 65 µM; that for `O=c1nc(N(Cc2ccncc2)c2cccnc2)oc2c(-c3ccccc3)cccc12` was 75 µM; that for `O=c1nc(N(Cc2ccncc2)c2cccnc2)oc2cc(OCc3ccncc3)ccc12` was 55 µM.
Same read-out and setting: the value for `Cc1c(OCc2ccccn2)ccc2c(=O)nc(N(Cc3ccccn3)c3cccnc3)oc12` was 35 µM.
For the molecule `Cc1c(OCc2cccnc2)ccc2c(=O)nc(N(Cc3cccnc3)c3cccnc3)oc12`, the half-maximal inhibitory concentration (IC50) came out at 2.5 µM in assay [1] and 10 µM in assay [6].
As for `Cc1c(OCc2ccccn2)ccc2c(=O)n(Cc3ccccn3)c(=O)oc12`, the IC50 in assay [6] turned out to be 85 µM.
`Cc1c(OCc2cccnc2)ccc2c(=O)n(Cc3cccnc3)c(=O)oc12`: the 50% inhibitory concentration (IC50) in assay [1] stood at 10 µM; in assay [6], 75 µM.
As for `Cc1c(OCc2ccccc2)ccc2c(=O)n(Cc3ccccc3)c(=O)oc12`, in assay [6], the concentration for half-maximal inhibition (IC50) turned out to be 85 µM.
`O=c1nc(N2CCOCC2)oc2c(OCc3ccccn3)cccc12` displayed an IC50 in assay [1] of 0.62 µM.
Still for that read-out and setting: the value for `Cc1cccc2c(=O)nc(N(Cc3ccccn3)c3cccnc3)oc12` was 25.2 µM; that for `O=c1nc(N(Cc2ccccn2)c2cccnc2)oc2c(OCc3ccccn3)cccc12` was 7.8 µM.
The same measure, in the same setting: the value for `O=c1nc(N(Cc2cccnc2)c2cccnc2)oc2c(OCc3cccnc3)cccc12` was 13.5 µM; that for `O=c1nc(N(Cc2ccccn2)c2cccnc2)oc2cc(OCc3ccccn3)ccc12` was 5.7 µM; that for `O=c1nc(N(Cc2cccnc2)c2cccnc2)oc2cc(OCc3cccnc3)ccc12` was 14.8 µM.
As for `O=c1nc(N2CCOCC2)oc2c(-c3ccccc3)cccc12`, the IC50 in assay [2] was 1.5 µM; in assay [3] it was 0.95 µM; in assay [4], 3.36 µM; in assay [5], 4.07 µM; in assay [1], 0.3 µM.
Regarding `CN1CCN(CCOc2ccc3c(=O)nc(N4CCOCC4)oc3c2)CC1`, the IC50 in assay [1] is 6.8 µM.
`Cc1c(OCCN2CCN(C)CC2)ccc2c(=O)nc(N3CCOCC3)oc12`: the IC50 was no less than 100 µM in assay [2]; no less than 100 µM in assay [3]; no less than 100 µM in assay [4]; no less than 100 µM in assay [5]; 0.5 µM in assay [1].

In general, IC50 refers to the concentration at which inhibition is half-maximal.
